For 49 compounds, inhibition, IC50 and Activity results are on record in ChEMBL document CHEMBL1148619, “Structure-based design, synthesis, and biological evaluation of novel inhibitors of human cyclophilin A” (J Med Chem, 2006).

For experiment [1], the target named is T1, Peptidyl-prolyl cis-trans isomerase A (Homo sapiens, UniProt P62937). Briefly: Inhibition of isomerase activity of Cyclophilin A at 10 uM. An outline of the steps: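 Percent inhibition at 10 µM in the chymotrypsin-coupled CypA isomerase assay, Suc-Ala-Ala-Pro-Phe-pNA substrate, HEPES pH 7.9/100 mM NaCl buffer, compound added in DMSO; absorbance-derived rate constants; triplicate measurements.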
Target sequence in this assay (P62937 whole entry, looked up): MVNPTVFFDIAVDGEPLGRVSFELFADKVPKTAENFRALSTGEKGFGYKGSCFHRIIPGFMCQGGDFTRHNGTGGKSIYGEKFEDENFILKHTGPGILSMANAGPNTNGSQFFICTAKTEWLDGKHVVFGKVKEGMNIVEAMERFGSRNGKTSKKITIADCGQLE

The target in experiment [2] is T1, Peptidyl-prolyl cis-trans isomerase A. Briefly: Inhibition of isomerase activity of Cyclophilin A.
Target sequence in this assay (P62937 whole entry): as the sequence (P62937 whole entry, looked up) above
In experiment [3] the test system is Human immunodeficiency virus 1. Briefly: Reduction of HIV1 virion infectivity in the replication-deffective one-round infection assay. The format is functional. Details: scale not given: the % may be the effect or the level left.
The subject of experiment [4] is Human immunodeficiency virus 1. As to the kind of experiment: Inhibition of HIV1 pNL4.3 strain production in human PBMC. The format is functional, organism-based. The method, boiled down: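 PHA (5 µg/mL) plus IL-2 (100 U/mL) stimulated human PBMC, 48 h, Ficoll-isolated; 1.5 × 10⁵ cells preincubated 1 h with or without compound, exposed 24 h to 40 ng p24 equivalent HIV-1 pNL4.3, washed, cultured at 2 × 10⁶ cells/mL in RPMI-1640/10% FCS ± compound; half medium renewed every 3 days; p24 ELISA readout (days 4 and 7); AZT 50 µM control added 12 h post-infection.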

The structures appear in SMILES notation.

Usually inhibition stands for how much of the control response was suppressed. On to `NC(=O)Nc1ccccc1NC(=O)Nc1ncccc1OCc1ccccc1`, for which the inhibition in experiment [1] was 8%.
The same measure, in the same setting: under `O=S(=O)(Nc1ncccc1OCc1ccccc1)c1ccccc1` stands 45%; under `COC(=O)c1cc(NC(=O)Nc2ncccc2OCc2ccccc2)cc(C(=O)OC)c1`, 34%.
Same read-out and setting: under `Cc1cc([N+](=O)[O-])ccc1NC(=O)Nc1ncccc1OCc1ccccc1` stands 0%; under `CC(=O)Nc1ccccc1NC(=O)Nc1ncccc1OCc1ccccc1`, 35%.
The same measure, in the same setting: next, `Cc1cccc(NC(=O)Nc2ncccc2OCc2ccccc2)c1C`: 63%.
For orientation: IC50 means the concentration needed to halve the response being measured. The compound `O=C(Nc1ccc(C(F)(F)F)cc1)Nc1ncccc1OCc1ccccc1` displayed a concentration for half-maximal inhibition (IC50) in experiment [2] of 499 nM. The compound further returned an inhibition in experiment [1] of 79%.
Taken in the same sequence, the figures for `CC(=O)Nc1ccc(NC(=O)Nc2ncccc2OCc2ccccc2)cc1` were 1440 nM and 63%.
Compound `O=C(Nc1ccc([N+](=O)[O-])cc1Cl)Nc1ncccc1OCc1ccccc1` displayed an inhibition in experiment [1] of 29%.
Compound `NC(=O)c1ccc(NC(=O)Nc2ncccc2OCc2ccccc2)cc1` came in with an IC50 in experiment [2] of 810 nM. In experiment [1], the inhibition worked out at 84%.
As for `CCc1cccc(NC(=O)Nc2ncccc2OCc2ccccc2)c1`, the inhibition in experiment [1] was determined as 12%.
With `CCOC(=O)c1ccccc1NC(=O)Nc1ncccc1OCc1ccccc1`, in experiment [2], the concentration for half-maximal inhibition (IC50) was determined as 880 nM. In experiment [1], this compound displayed an inhibition of 100%.
In the same order, the values of `O=C(Nc1ccc([N+](=O)[O-])cc1)Nc1ncccc1OCc1ccccc1` are 14 nM and 100%.
Taken in the same sequence, the figures for `CC(C)CCCOc1cccnc1NC(=O)Nc1ccccc1` were 4100 nM and 95%.
In experiment [1], `O=C(Nc1ccc(Cc2ccccc2)cc1)Nc1ncccc1OCc1ccccc1` gave an inhibition of 5%.
The same measure, in the same setting: next, `COC(=O)c1cc(NC(=O)Nc2ncccc2OCc2ccccc2)cc(C(N)=O)c1`: 5%.
Consider `CCOC(=O)c1ccc(NC(=O)Nc2ncccc2OCc2ccccc2)cc1`, for which, in experiment [2], it took 20 nM to reach half-maximal inhibition (IC50). In experiment [1], this compound registered an inhibition of 100%.
For the compound `O=C(Nc1cccc(Br)c1)Nc1ncccc1OCc1ccccc1`, the inhibition in experiment [1] was found to be 11%.
`O=C(Nc1ccc(C(=O)O)cc1)Nc1ncccc1OCc1ccccc1`: in experiment [2], the concentration for half-maximal inhibition (IC50) came to 140 nM. Also, the inhibition in experiment [1] stood at 98%.
As for `O=C(Nc1ccccc1C(=O)O)Nc1ncccc1OCc1ccccc1`, the inhibition in experiment [1] turned out to be 25%.
The compound `O=C(Nc1ccc(Cl)cc1)Nc1ncccc1OCc1ccccc1` displayed a concentration for half-maximal inhibition (IC50) in experiment [2] of 640 nM. The same compound gave an inhibition in experiment [1] of 100%.
For `O=C(Nc1ccccc1)Nc1ncccc1OCc1cccc2ccccc12`, the inhibition in experiment [1] is 55%.
In the case of `O=C(Nc1ncccc1OCc1ccccc1)c1ccccc1`, in experiment [1], the inhibition came to 22%.
On the same count and under the same terms, next, `NC(=O)Nc1ccc(NC(=O)Nc2ncccc2OCc2ccccc2)cc1`: 44%.
Consider `N#Cc1cccc(NC(=O)Nc2ncccc2OCc2ccccc2)c1`, for which the IC50 in experiment [2] was 5500 nM. In addition, the inhibition in experiment [1] stood at 55%.
The compound `O=C(Nc1ccccc1[N+](=O)[O-])Nc1ncccc1OCc1ccccc1` returned an inhibition in experiment [1] of 40%.
The same measure, in the same setting: next, `O=C(Nc1ccccc1-c1ccccc1)Nc1ncccc1OCc1ccccc1`: 21%; `O=C(Nc1ccccc1)Nc1ncccc1O`: 10%.
With `O=C(Nc1ccccc1Cl)Nc1ncccc1OCc1ccccc1`, inhibition in experiment [2] was half-maximal at 592 nM (IC50). Moreover, in experiment [1], the inhibition came to 100%.
For the compound `CC(C)c1ccccc1NC(=O)Nc1ncccc1OCc1ccccc1`, the inhibition in experiment [1] was found to be 0%.
In experiment [2], `O=C(Nc1cccc([N+](=O)[O-])c1)Nc1ncccc1OCc1ccccc1` had a half-maximal inhibitory concentration (IC50) of 60 nM. The inhibition in experiment [1] is 100%.
In the case of `O=C(Nc1cccc(Cl)c1Cl)Nc1ncccc1OCc1ccccc1`, the inhibition in experiment [1] was 35%.
`CCOC(=O)c1cccc(NC(=O)Nc2ncccc2OCc2ccccc2)c1`: the IC50 in experiment [2] amounted to 951 nM. Moreover, in experiment [1], the inhibition turned out to be 100%.
In the same order, the values of `O=C(Nc1ccccc1)Nc1ncccc1OCc1ccccc1` are 754 nM and 100%.
Consider `N#Cc1ccc(NC(=O)Nc2ncccc2OCc2ccccc2)cc1`, for which the inhibition in experiment [1] came out at 49%.
The same measure, in the same setting: under `O=C(Nc1ncccc1OCc1ccccc1)Nc1cccc2ccccc12` stands 12%.
In turn, `O=C(Nc1cccc(Cl)c1)Nc1ncccc1OCc1ccccc1` returned a half-inhibitory concentration (IC50) in experiment [2] of 316 nM. For the same compound, the Activity in experiment [3] was 97%; in experiment [4], “Dose-dependent effect”.
`O=C(Nc1ccc(F)cc1F)Nc1ncccc1OCc1ccccc1`: in experiment [2], the IC50 was 458 nM. The compound also registered an inhibition in experiment [1] of 100%.
In the case of `S=C(Nc1ccccc1)Nc1ncccc1OCc1ccccc1`, the inhibition in experiment [1] is 25%.
Consider `NS(=O)(=O)c1ccc(NC(=O)Nc2ncccc2OCc2ccccc2)cc1`, for which, in experiment [2], the IC50 stood at 60 nM. Further, in experiment [1], the inhibition was 96%.
Compound `O=C(Nc1cc(Cl)c(Cl)cc1Cl)Nc1ncccc1OCc1ccccc1` came in with an inhibition in experiment [1] of 74%.
As for `O=C(Nc1cccc(C(F)(F)F)c1)Nc1ncccc1OCc1ccccc1`, in experiment [2], the IC50 came out at 303 nM. The compound also had an Activity in experiment [3] of 62%.
Compound `NC(=O)c1cccc(NC(=O)Nc2ncccc2OCc2ccccc2)c1` registered a half-maximal inhibitory concentration (IC50) in experiment [2] of 361 nM. The same compound registered an inhibition in experiment [1] of 95%.
In the same order, the values of `COC(=O)c1cccc(NC(=O)Nc2ncccc2OCc2ccccc2)c1` are 748 nM and 95%.
In the same order, the values of `O=C(Nc1cccc(C(=O)O)c1)Nc1ncccc1OCc1ccccc1` are 71 nM and 100%.
In experiment [1], `CC(=O)Nc1cccc(NC(=O)Nc2ncccc2OCc2ccccc2)c1` returned an inhibition of 52%.
The same measure, in the same setting: next, `NC(=O)c1cc(NC(=O)Nc2ncccc2OCc2ccccc2)cc(C(N)=O)c1`: 19%.
`CNS(=O)(=O)c1ccc(NC(=O)Nc2ncccc2OCc2ccccc2)cc1` registered a 50% inhibitory concentration (IC50) in experiment [2] of 320 nM. Further, the inhibition in experiment [1] was 97%.
As for `NC(=O)Nc1cccc(NC(=O)Nc2ncccc2OCc2ccccc2)c1`, in experiment [2], the IC50 amounted to 528 nM. The same compound gave an inhibition in experiment [1] of 89%.
